Experimental data from ChEMBL document CHEMBL4602675, “The Marine Natural Product Manzamine A Inhibits Cervical Cancer by Targeting the SIX1 Protein” (J Nat Prod, 2020).
Activity calls are given as the source filed them. The calls are words filed in the database; no cut-off is given here.

How the values were obtained:
[1] = target: T1, Homeobox protein SIX1 (Homo sapiens) (UniProt Q15475); assay: Potency index, ratio for inhibition activity of apigenin to test compound for inhibition of SIX1 in human HeLa cells after 48 hrs by Western blot analysis; assay type: cell-based
T1 sequence (whole entry): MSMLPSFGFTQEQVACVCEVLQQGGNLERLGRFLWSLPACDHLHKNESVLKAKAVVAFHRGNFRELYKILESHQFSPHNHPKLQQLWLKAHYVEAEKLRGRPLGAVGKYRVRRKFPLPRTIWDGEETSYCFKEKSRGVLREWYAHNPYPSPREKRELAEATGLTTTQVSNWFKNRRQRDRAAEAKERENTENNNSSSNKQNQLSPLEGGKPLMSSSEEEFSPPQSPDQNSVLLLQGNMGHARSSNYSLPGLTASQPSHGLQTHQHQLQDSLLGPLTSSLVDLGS
Summary of the method: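 Cells plated at 1 × 10^6 per 100 mm dish and treated next day for 48 h with test compound (2 or 4 μM) or apigenin (10, 20 or 40 μM). RIPA lysates with protease inhibitors; equal protein loaded for SDS-PAGE, then PVDF transfer. Blocked in 5% milk/TBST (3% BSA for CK2α); anti-SIX1 or anti-CK2α 1:500, HRP secondary 1:2000; chemiluminescent detection.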

SiHa [2] = assay: Induction of apoptosis in human SiHa cells assessed as viable cells at 4 uM after 24 hrs by Annexin V-FITC/PI double staining based flow cytometric analysis (reference value: 90.8%); assay type: functional; settings: read-out: Activity
C-33-A [3] = assay: Cell cycle arrest in human C33A cells assessed as accumulation at Sub G1 phase at 4 uM after 24 hrs by propidium iodide staining based flow cytometric analysis (reference value: 0.7%); assay type: functional
Summary of the method: (§1)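 Cells in DMEM/10% FBS at 37 °C, 5% CO2 were given 4 μM for 24, 48 or 72 h, with DMSO as control. After trypsinization they were fixed in chilled 70% ethanol on ice for 30 min, treated with RNase A (1 mg/mL) for 30 min at room temperature, and stained with PI (20 μg/mL). At least 10 000 events were read by flow cytometry to give sub-G1, G0/G1, S and G2/M fractions; mean ± SEM.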

C-33-A [4] = assay: Induction of apoptosis in human C33A cells assessed as early apoptotic cells at 4 uM after 48 hrs by Annexin V-FITC/PI double staining based flow cytometric analysis (reference value: 12.9%); assay type: functional
[5] = target: T1, Homeobox protein SIX1 (Homo sapiens); assay: Inhibition of SIX1 in human SiHa cells at 2 to 4 uM after 48 hrs by Western blot analysis; assay type: cell-based
Summary of the method: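 SiHa cells in DMEM with 10% FBS were seeded at 1 × 10^6 per 100 mm dish and treated the next day at 2 or 4 μM for 48 h. Lysis was in RIPA buffer with protease inhibitors. Equal protein was run on SDS-PAGE and transferred to PVDF, blocked in 5% milk/TBST, probed with anti-SIX1 (1:500) then HRP secondary (1:2000), and detected by chemiluminescence.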

Ca-Ski [6] = assay: Induction of apoptosis in human CaSki cells assessed as viable cells at 4 uM after 24 hrs by Annexin V-FITC/PI double staining based flow cytometric analysis (reference value: 84%); assay type: functional; settings: read-out: Activity
[7] = target: Protein E6 (human papillomavirus 18) (UniProt P06463); assay: Inhibition of Human papillomavirus type18 derived E6 in human HeLa cells assessed as increase in p21 protein expression at 2 to 4 uM after 48 hrs by Western blot analysis; assay type: cell-based
Summary of the method: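 Cells were seeded at 1 × 10^6 per 100 mm dish and treated next day with 2 or 4 μM for 48 h. They were trypsinised, PBS-washed and lysed in RIPA with protease inhibitors. Equal protein was run on SDS-PAGE and transferred to PVDF. Primary antibodies were used at 1:500, with BSA 3% for blocking and antibodies for CK2α, Rb and pRb, otherwise 5% milk in TBST. HRP secondary at 1:2000, chemiluminescence detection.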

HeLa [8] = assay: Induction of apoptosis in human HeLa cells assessed as apoptotic cells at 4 uM after 48 hrs by Annexin V-FITC/PI double staining based flow cytometric analysis (reference value: 19.3%); assay type: functional
SiHa [9] = assay: Cell cycle arrest in human SiHa cells assessed as accumulation at G2/M phase at 4 uM after 72 hrs by propidium iodide staining based flow cytometric analysis (reference value: 18%); assay type: functional
Summary of the method: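 Cells in DMEM with 10% FBS, 2 mM L-glutamine, pen-strep, 37 °C, 5% CO2; seeded and left overnight, then treated at 4 μM with DMSO as control. Harvested by trypsin at 24, 48 or 72 h, fixed in chilled 70% ethanol 30 min on ice, RNase A (1 mg/mL) 30 min at room temperature, PI (20 μg/mL). Flow cytometry, ≥10 000 events, G0/G1, S, G2/M fractions; mean ± SEM.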

C-33-A [10] = assay: Cell cycle arrest in human C33A cells assessed as accumulation at G2/M phase at 4 uM after 24 hrs by propidium iodide staining based flow cytometric analysis (reference value: 26.2%); assay type: functional; summary of the method: as §1
C-33-A [11] = assay: Antiproliferative activity against human C33A cells assessed as reduction in cell viability after 48 hrs by CellTiter-Glo assay; assay type: functional, cell-based
Summary of the method: (§2)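 ATP-based luminescent viability readout. Cells were grown in DMEM with 10% FBS, 2 mM L-glutamine and penicillin-streptomycin at 37 °C, 5% CO2. 2 × 10^4 cells/well were seeded, then exposed the next day to 0–40 μM for 24, 48 or 72 h. % viability = 100 × treated/control. IC50 was fitted from a sigmoid dose-response curve. Run at least three times in quadruplicate; mean ± SEM.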

Ca-Ski [12] = assay: Antiproliferative activity against human CaSki cells assessed as reduction in cell viability after 72 hrs by CellTiter-Glo assay; assay type: functional, cell-based; summary of the method: as §2
HeLa [13] = assay: Cell cycle arrest in human HeLa cells assessed as accumulation at G2/M phase at 4 uM after 24 hrs by propidium iodide staining based flow cytometric analysis (reference value: 16.4%); assay type: functional; summary of the method: as §1
C-33-A [14] = assay: Cell cycle arrest in human C33A cells assessed as accumulation at G0/G1 phase at 4 uM after 24 hrs by propidium iodide staining based flow cytometric analysis (reference value: 58.4%); assay type: functional; summary of the method: as §1
C-33-A [15] = assay: Cell cycle arrest in human C33A cells assessed as increase in p53 protein expression at 2 to 4 uM after 48 hr by Western lot analysis; assay type: functional, cell-based
Summary of the method: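 Western blot. 1 × 10^6 cells were seeded per 100 mm dish and exposed the next day to 2 or 4 μM for 48 h. Cells were trypsinized and lysed in RIPA buffer with protease inhibitors. Equal protein was run on SDS-PAGE and transferred to PVDF, which was blocked in 5% milk/TBST. Anti-p53 and anti-p21 (also GAPDH) were used at 1:500 and HRP secondary at 1:2000; chemiluminescent detection.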

HeLa [16] = assay: Cell cycle arrest in human HeLa cells assessed as accumulation at G2/M phase at 4 uM after 72 hrs by propidium iodide staining based flow cytometric analysis (reference value: 12.6%); assay type: functional; summary of the method: as §1
SiHa [17] = assay: Induction of apoptosis in human SiHa cells assessed as viable cells at 4 uM after 48 hrs by Annexin V-FITC/PI double staining based flow cytometric analysis (reference value: 93.7%); assay type: functional; settings: read-out: Activity
C-33-A [18] = assay: Cell cycle arrest in human C33A cells assessed as accumulation at G2/M phase at 4 uM after 48 hrs by propidium iodide staining based flow cytometric analysis (reference value: 26.7%); assay type: functional; summary of the method: as §1

Chain of Protein E6 (human papillomavirus 18) (P06463 whole entry): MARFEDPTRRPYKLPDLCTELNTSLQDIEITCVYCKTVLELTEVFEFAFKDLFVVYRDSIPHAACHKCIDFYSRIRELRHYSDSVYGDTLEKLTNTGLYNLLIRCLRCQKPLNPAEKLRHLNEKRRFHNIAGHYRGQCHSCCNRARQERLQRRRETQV

Compound `O[C@]12C=C(c3nccc4c3[nH]c3ccccc34)[C@@H]3CCN(CCCC/C=C\CC1)C[C@@]31C[C@@H]3/C=C\CCCCN3[C@H]12` [MANZAMINE A] has a Ratio [1] of 10, a viability at 4 µM (SiHa [2]) of 82.5% and an Activity (C-33-A [3]) of 1.8%. The Activity (C-33-A [4]) was 9.7%, the inhibition [5] was “Active” and the viability at 4 µM (Ca-Ski [6]) was 81.4%. For the same compound, the inhibition [7] was “inactive”, the Activity (HeLa [8]) was 75.9% and the Activity (SiHa [9]) was 12.7%. It also gave an Activity (C-33-A [10]) of 24.6%, an IC50 (C-33-A [11]) of 2.1 µM and an IC50 (Ca-Ski [12]) of 9.4 µM. The Activity (HeLa [13]) was 13.8%, the Activity (C-33-A [14]) was 58.5% and the Activity (C-33-A [15]) was “inactive”. For the same compound, the Activity (HeLa [16]) was 16.2%, the viability at 4 µM (SiHa [17]) was 66.4% and the Activity (C-33-A [18]) was 18.3%.
